Activity calls are given as the source filed them. The calls are words filed in the database; no cut-off is given here.
What was measured:
[1] = Toxicity in high fat diet fed C57BL/6J mouse assessed as serum LDH level at 40 mg/kg, ip administered every 2 days for 11 weeks (reference value: 469 +/- 67 U/L); type: organism-based; details: in vivo
HEK293 [2] = experiment: Inhibition of Wnt/beta-catenin/Axin signaling (unknown origin) expressed in HEK293 cells assessed as decrease in Axin2 mRNA level after 48 hrs by qPCR analysis; type: cell-based; details: Homo sapiens
Procedure, shortened: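 HEK293 cells were treated with compound for 48 h, harvested in TRIzol, and Wnt target gene mRNA was quantified by qPCR.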

SW480 = experiment: Inhibition of Wnt/beta-catenin signaling in human SW480 cells harboring APC mutant at 50 nM after 24 hrs by luciferase reporter gene assay; type: cell-based
Mus musculus [3] = organism: Mus musculus; experiment: Inhibition of Wnt/beta-catenin/Axin signaling in mouse hepatocytes assessed as decrease in SCD1 mRNA level at 5 uM by qPCR analysis; type: cell-based
Procedure, shortened: (§1)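 Normal mouse hepatocytes were treated with 5 μM compound, and lipogenic and gluconeogenic gene mRNA was measured by qPCR; mean ± S.D. of triplicates.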

Axin-1 (Homo sapiens) = Axin-1 (Homo sapiens) (UniProt O15169); experiment: Stabilization of Axin1 in human HuH7 cells assessed as decrease in lipid accumulation at 5 uM after 36 hrs by nile red staining based fluorescence microscopic method; type: cell-based
Axin-1 (Homo sapiens), sequence (O15169 whole entry): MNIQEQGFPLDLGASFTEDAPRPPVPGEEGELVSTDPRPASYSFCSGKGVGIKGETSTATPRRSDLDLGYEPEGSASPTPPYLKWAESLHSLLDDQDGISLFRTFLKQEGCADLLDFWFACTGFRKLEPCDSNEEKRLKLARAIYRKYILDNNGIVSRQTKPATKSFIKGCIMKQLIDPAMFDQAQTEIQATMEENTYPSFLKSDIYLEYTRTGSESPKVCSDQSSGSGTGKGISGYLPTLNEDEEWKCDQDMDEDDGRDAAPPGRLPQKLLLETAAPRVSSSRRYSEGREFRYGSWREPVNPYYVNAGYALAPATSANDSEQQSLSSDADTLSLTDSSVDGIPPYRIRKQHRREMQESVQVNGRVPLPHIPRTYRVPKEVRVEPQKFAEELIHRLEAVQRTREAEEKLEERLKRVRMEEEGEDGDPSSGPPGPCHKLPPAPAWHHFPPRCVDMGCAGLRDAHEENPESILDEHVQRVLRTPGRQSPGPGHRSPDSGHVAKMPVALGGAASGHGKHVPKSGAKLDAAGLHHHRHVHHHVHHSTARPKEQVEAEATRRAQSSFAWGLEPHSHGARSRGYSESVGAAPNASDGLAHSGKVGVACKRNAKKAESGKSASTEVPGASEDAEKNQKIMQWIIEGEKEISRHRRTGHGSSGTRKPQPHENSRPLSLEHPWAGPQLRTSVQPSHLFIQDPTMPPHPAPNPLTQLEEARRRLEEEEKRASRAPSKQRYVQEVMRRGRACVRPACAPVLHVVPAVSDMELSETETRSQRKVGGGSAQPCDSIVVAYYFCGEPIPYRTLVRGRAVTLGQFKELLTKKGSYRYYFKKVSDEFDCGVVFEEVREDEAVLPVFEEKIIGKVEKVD
Procedure, shortened: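 Huh7 cells on collagen I-coated coverslips were treated with 5 μM compound for 36 h, then with 200 μM sodium oleate for a further 12–16 h. Cells were stained with 1 μM Nile red in HBSS for 10 min at 37 °C in the dark and imaged by fluorescence microscopy at 552/636 nm.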

Mus musculus [4] = experiment: Decrease in hepatic FGF21 mRNA level in high fat diet fed C57BL/6J mouse at 40 mg/kg, ip administered every 2 days for 11 weeks by qPCR analysis; type: functional, organism-based
Procedure, shortened: (§2)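 Male mice, 8 weeks old, fed a 45% kcal fat diet for 6 weeks, then dosed i.p. every 2 days in corn oil vehicle for 11 weeks. Liver mRNA of the indicated genes was quantified at sacrifice; mean ± SEM, n = 5 per group.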

HEK293 [5] = experiment: Inhibition of Wnt/beta-catenin signaling (unknown origin) expressed in GSK3beta knock down HEK293 cells harboring TCF/LEF-responsive luciferase assessed as luminescence at 20 nM measured after 24 hrs by luciferase reporter gene assay relative to control; type: cell-based; parameters: scale not given: the % may be the effect or the level left; details: Homo sapiens
Procedure, shortened: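 HEK293 cells were transfected with siRNA against GSK3β, Axin or CK1α using RNAiMAX for 36 h. Cells were then treated with or without compound at 20 nM for 24 h, and TCF/LEF luciferase reporter activity was read.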

Mus musculus [6] = organism: Mus musculus; experiment: Inhibition of Wnt/beta-catenin/Axin signaling in mouse hepatocytes assessed as decrease in ACAA1A mRNA level at 5 uM by qPCR analysis; type: cell-based; procedure, shortened: as §1
Mus musculus [7] = organism: Mus musculus; experiment: Inhibition of Wnt/beta-catenin/Axin signaling in mouse hepatocytes assessed as decrease in FASN mRNA level at 5 uM by qPCR analysis; type: cell-based; procedure, shortened: as §1
Mus musculus [8] = experiment: Effect on hepatic FASN mRNA level in normal chow diet fed C57BL/6J mouse at 40 mg/kg, ip administered every 2 days for 11 weeks by qPCR analysis; type: ADME, organism-based; details: in vivo
Procedure, shortened: (§3)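 Male mice, 8 weeks old, kept on normal chow throughout and dosed i.p. every 2 days in corn oil vehicle for 11 weeks. Body weight gain, liver/body weight ratio, and liver mRNA of the indicated genes were measured at sacrifice; mean ± SEM, n = 5 per group where stated.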

[9] = biological target: Glycogen synthase kinase-3 beta (Homo sapiens, UniProt P49841); experiment: Binding affinity to recombinant full length human N-terminal GST-tagged GSK3beta expressed in sf9 cells by SPR analysis
Glycogen synthase kinase-3 beta, sequence (P49841 whole entry): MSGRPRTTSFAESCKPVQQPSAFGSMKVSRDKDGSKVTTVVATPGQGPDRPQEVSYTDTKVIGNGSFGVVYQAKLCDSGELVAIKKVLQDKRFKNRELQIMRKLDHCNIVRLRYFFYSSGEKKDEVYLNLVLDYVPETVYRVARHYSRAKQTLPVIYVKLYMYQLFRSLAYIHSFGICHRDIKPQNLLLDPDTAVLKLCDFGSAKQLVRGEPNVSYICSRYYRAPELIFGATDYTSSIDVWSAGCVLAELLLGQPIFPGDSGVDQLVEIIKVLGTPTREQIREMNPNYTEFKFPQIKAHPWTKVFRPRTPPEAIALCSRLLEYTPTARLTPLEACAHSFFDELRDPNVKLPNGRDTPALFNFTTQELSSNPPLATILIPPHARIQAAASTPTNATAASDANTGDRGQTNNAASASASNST
Procedure, shortened: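 Recombinant GST-tagged human GSK3β. Binding was measured by surface plasmon resonance at a biosensor core facility, and K_D was determined.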

Mus musculus [10] = experiment: Decrease in hepatic Glp1 mRNA level in high fat diet fed C57BL/6J mouse at 40 mg/kg, ip administered every 2 days for 11 weeks by qPCR analysis; type: functional, organism-based; procedure, shortened: as §2
Mus musculus [11] = experiment: Effect on hepatic […] mRNA level in normal chow diet fed C57BL/6J mouse at 40 mg/kg, ip administered every 2 days for 11 weeks by qPCR analysis; type: ADME, organism-based; details: in vivo; procedure, shortened: as §3
Mus musculus [12] = experiment: Decrease in hepatic FASN mRNA level in high fat diet fed C57BL/6J mouse at 40 mg/kg, ip administered every 2 days for 11 weeks by qPCR analysis; type: functional, organism-based; procedure, shortened: as §2
Mus musculus [13] = experiment: Decrease in hepatic lipid accumulation in high fat diet fed C57BL/6J mouse at 40 mg/kg, ip administered every 2 days for 11 weeks; type: functional, organism-based
Procedure, shortened: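 Male mice, 8 weeks old, 24–27 g, given a 45% kcal fat diet for 6 weeks, then dosed i.p. every 2 days in corn oil vehicle with the diet continued. Sacrifice was about 24 h after the last dose. Liver was examined by H&E. Liver and serum triglyceride were measured by kit. Serum chemistry was included, and liver/body weight ratio was calculated.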

Mus musculus [14] = experiment: Decrease in hepatic […] mRNA level in high fat diet fed C57BL/6J mouse at 40 mg/kg, ip administered every 2 days for 11 weeks by qPCR analysis; type: functional, organism-based; procedure, shortened: as §2
HEK293 [15] = experiment: Growth inhibition of unstimulated HEK293 cells up to 100 uM after 72 hrs by CellTiter-Fluor assay; type: cell-based; details: human, hek293, 72 h
Procedure, shortened: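 Unstimulated HEK293 cells were plated at 3.5×10^5/well and grown for 24 h, then incubated with compound for 72 h. Viability was read with CellTiter-Fluor.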

HEK293 [16] = experiment: Inhibition of LiCl-activated Wnt/beta-catenin/Axin signaling (unknown origin) expressed in HEK293 cells assessed as degradation of beta-catenin by measuring decrease in beta-catenin protein expression after 24 hrs by Western blot method; type: cell-based; details: Homo sapiens
Procedure, shortened: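 HEK293 cells were treated with compound in the presence of lithium chloride for 24 h. Lysis buffer contained 10 mM HEPES, 100 μM EDTA, 10 mM KCl, 0.5% NP40 and inhibitors. Protein was quantified by BCA, resolved on 10% SDS-PAGE, and immunoblotted for β-catenin.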

Mus musculus [17] = experiment: Effect on hepatic ACAT2 mRNA level in normal chow diet fed C57BL/6J mouse at 40 mg/kg, ip administered every 2 days for 11 weeks by qPCR analysis; type: ADME, organism-based; details: in vivo; procedure, shortened: as §3
Mus musculus [18] = experiment: Effect on hepatic CycD1 mRNA level in normal chow diet fed C57BL/6J mouse at 40 mg/kg, ip administered every 2 days for 11 weeks by qPCR analysis; type: ADME, organism-based; details: in vivo; procedure, shortened: as §3
Mus musculus [19] = experiment: Decrease in hepatic G6pase mRNA level in high fat diet fed C57BL/6J mouse at 40 mg/kg, ip administered every 2 days for 11 weeks by qPCR analysis; type: functional, organism-based; procedure, shortened: as §2
HEK293 [20] = experiment: Inhibition of Wnt3a activated Wnt/beta-catenin/Axin signaling (unknown origin) expressed in HEK293 cells assessed as stabilization of Axin1 protein at 1 to 10 uM after 2 hrs by Western blot method; type: cell-based; details: Homo sapiens
Procedure, shortened: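 HEK293 cells stimulated with WNT3a were treated with compound for 2 h. Cells were lysed in 10 mM HEPES, 100 μM EDTA, 10 mM KCl, 0.5% NP40, protein was quantified by BCA, and β-catenin and Axin1 were resolved on 10% SDS-PAGE and immunoblotted.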

Mus musculus [21] = experiment: Effect on hepatic GCK mRNA level in normal chow diet fed C57BL/6J mouse at 40 mg/kg, ip administered every 2 days for 11 weeks by qPCR analysis; type: ADME, organism-based; details: in vivo; procedure, shortened: as §3
[22] = Toxicity in high fat diet fed C57BL/6J mouse assessed as serum uric acid level at 40 mg/kg, ip administered every 2 days for 11 weeks (reference value: 6.3 +/- 0.5 mg/dl); type: organism-based; details: in vivo

With `Cc1ccccc1-n1nnc(C(=O)Nc2ccc3ccccc3n2)c1C` the Activity [1] was 313 U/L, the inhibition (HEK293 [2]) was “Active” and the inhibition (SW480) was “Active”. For the same molecule, the inhibition (Mus musculus [3]) was “Active”, the Activity (Axin-1 (Homo sapiens)) was “Active” and the Activity (Mus musculus [4]) was “Active”. The Activity (HEK293 [5]) was 69%, the inhibition (Mus musculus [6]) was “Active” and the inhibition (Mus musculus [7]) was “Active”. The Activity (Mus musculus [8]) was “Non-Toxic”, the Kd [9] was 4.3 µM and the Activity (Mus musculus [10]) was “Active”. For the same molecule, the Activity (Mus musculus [11]) was “Non-Toxic”, the Activity (Mus musculus [12]) was “Active” and the Activity (Mus musculus [13]) was “Active”. The Activity (Mus musculus [14]) was “Active”, the “growth inhibition (GI)” value (HEK293 [15]) was “Non-Toxic” and the inhibition (HEK293 [16]) was “Active”. The Activity (Mus musculus [17]) was “Non-Toxic”, the Activity (Mus musculus [18]) was “Non-Toxic” and the Activity (Mus musculus [19]) was “Active”. The inhibition (HEK293 [20]) was “Active”, the Activity (Mus musculus [21]) was “Non-Toxic” and the Activity [22] was 4.8 mg/dL.

— ChEMBL document CHEMBL4371095, “Triazole-Based Inhibitors of the Wnt/β-Catenin Signaling Pathway Improve Glucose and Lipid Metabolisms in Diet-Induced Obese Mice” (J Med Chem, 2019)
